We go through 16 compounds from ChEMBL document CHEMBL3351899, “Novologues containing a benzamide side chain manifest anti-proliferative activity against two breast cancer cell lines” (Bioorg Med Chem Lett, 2014).

As usually defined, the EC50 is the concentration at which the effect is half-maximal. A high value points to a less potent agent.

Active and inactive are the calls of the source. The calls are words filed in the database; no cut-off is given here.

Assay [1] deals with MCF7. In words: Antiproliferative activity against human MCF7 cells. The format is functional. In short, it runs like this: (§1)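 Cell-based antiproliferation assay in SKBr3 (ER-negative, HER2-overexpressing) and MCF-7 (ER-positive) breast cancer cells. Values are mean ± standard deviation from at least two separate experiments, each run in triplicate.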
Assay [2] can be described thus: Antiproliferative activity against human SKBR3 cells. The format is functional, cell-based, SK-BR-3. The settings on record: for EC50: Homo sapiens, SK-BR-3. In short, it runs like this:
as §1

For assay [3], the target named is Heat shock protein HSP 90-beta (Homo sapiens) (UniProt P08238). As to the kind of experiment: Inhibition of HSP90-mediated p-Akt degradation in human MCF7 cell lysate after 24 hrs by Western blot analysis. Type of assay: cell-based. Put shortly: (§2)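 MCF7 cells grown to confluence, seeded at 0.4 x 10^6 cells/well, incubated 24 h, then treated 24 h with varying compound concentrations (0.25% DMSO final) or DMSO vehicle; geldanamycin 0.5 µM as positive control. Cells lysed with protease/phosphatase inhibitors and clarified at 14,000g, 15 min, 4 °C. 5 µg protein run on reducing 10% gels, PVDF transfer, immunoblot with HRP secondary and chemiluminescent detection; actin as loading control.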
Chain of Heat shock protein HSP 90-beta (Homo sapiens) (P08238 whole entry): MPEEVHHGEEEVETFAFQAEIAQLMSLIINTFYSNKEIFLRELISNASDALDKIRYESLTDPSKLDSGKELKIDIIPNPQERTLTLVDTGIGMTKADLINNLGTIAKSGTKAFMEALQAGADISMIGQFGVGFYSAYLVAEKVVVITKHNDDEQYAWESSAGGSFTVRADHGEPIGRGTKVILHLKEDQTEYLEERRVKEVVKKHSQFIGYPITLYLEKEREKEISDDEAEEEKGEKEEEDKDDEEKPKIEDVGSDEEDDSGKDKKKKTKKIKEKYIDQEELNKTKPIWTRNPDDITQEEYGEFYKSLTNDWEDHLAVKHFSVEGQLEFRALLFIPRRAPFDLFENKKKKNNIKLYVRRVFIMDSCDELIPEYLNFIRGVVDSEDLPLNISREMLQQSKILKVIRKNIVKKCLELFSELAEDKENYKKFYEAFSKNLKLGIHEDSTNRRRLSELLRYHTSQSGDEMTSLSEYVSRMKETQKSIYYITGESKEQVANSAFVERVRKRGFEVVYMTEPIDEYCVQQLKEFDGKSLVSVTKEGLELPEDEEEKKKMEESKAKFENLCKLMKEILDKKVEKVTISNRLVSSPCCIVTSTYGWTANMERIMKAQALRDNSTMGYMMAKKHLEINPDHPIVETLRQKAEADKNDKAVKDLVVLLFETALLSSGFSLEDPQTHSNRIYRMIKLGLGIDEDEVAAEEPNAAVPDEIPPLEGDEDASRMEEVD
(Immunoblotting shows a protein as a band on a membrane.)

In assay [4] the test system is MCF7. As to the kind of experiment: Effect on HSP90 level in human MCF7 cell lysate at 1 to 25 uM after 24 hrs by Western blot analysis. The format is functional, cell-based. In short, it runs like this:
as §2

The target in assay [5] is Heat shock protein HSP 90-beta (Homo sapiens) (UniProt P08238). In words: Inhibition of HSP90-mediated Raf-1 degradation in human MCF7 cell lysate after 24 hrs by Western blot analysis. Type of assay: cell-based. Put shortly:
as §2

Assay [6] shares this target. In words: Inhibition of HSP90-mediated Her2 degradation in human MCF7 cell lysate after 24 hrs by Western blot analysis. The format is cell-based. In short, it runs like this:
as §2

For `COc1cccc(-c2cc(C(=O)NCCc3ccc(OC4CCN(C)CC4)cc3-c3ccccc3)ccc2OC)c1`, the figures for the Activity (in the assay with MCF7 [1]; in assay [2]) were 8.12 µM and 6.77 µM, respectively.
For `COc1cccc(-c2cc(C(=O)NCCc3ccc(OC4CCN(C)CC4)cc3-c3cccc(C(F)(F)F)c3)ccc2OC)c1`, the Activity with MCF7 [1] stood at 1.62 µM; in assay [2] it was 1.52 µM. The inhibition result in assay [3], in assay [5] and in assay [6] was “Dose-dependent effect” throughout. Besides, the outcome in the assay on MCF7 [4] was Active.
Consider `CN1CCC(Oc2ccc(CCNC(=O)c3ccccc3)c(-c3cccc(C(F)(F)F)c3)c2)CC1`, for which the Activity with MCF7 [1] was 15.07 µM; in assay [2] it was 13.22 µM.
With `CO[C@@H]1[C@@H](O)[C@@H](O)[C@H](Oc2ccc(CCNC(C)=O)c(-c3cccc(C(F)(F)F)c3)c2)OC1(C)C`, the Activity in the assay on MCF7 [1] was greater than 500 µM. In assay [2], this compound displayed an EC50 greater than 500000 nM.
As to `COc1cccc(-c2cc(C(=O)NCCc3ccc(OC4CCN(C)CC4)cc3-c3cccc(Cl)c3)ccc2OC)c1`, the Activity in the assay on MCF7 [1] was 6.87 µM; in assay [2], 5.63 µM.
In the same order, the values of `CO[C@@H]1[C@@H](O)[C@@H](O)[C@H](Oc2ccc(CCNC(=O)c3ccccc3)c(-c3cccc(C(F)(F)F)c3)c2)OC1(C)C` are 44.44 µM and 41.9 µM.
Take `COc1ccc(C(=O)NCCc2ccc(OC3CCN(C)CC3)cc2-c2cccc(C(F)(F)F)c2)cc1`: the values for the Activity (in the assay on MCF7 [1]; in assay [2]) were 4.82 µM and 2.71 µM, respectively.
In the same order, the values of `COc1cccc(-c2cc(OC3CCN(C)CC3)ccc2CCNC(=O)c2ccc(OC)c(-c3cccc(OC)c3)c2)c1` are 12.36 µM and 11.54 µM.
As for `CO[C@@H]1[C@@H](O)[C@@H](O)[C@H](Oc2ccc(CCNC(=O)c3ccc(C(C)(C)C)cc3)c(-c3cccc(C(F)(F)F)c3)c2)OC1(C)C`, the Activity in the assay on MCF7 [1] came out at 23.69 µM; in assay [2], 21.78 µM.
Turning to `COc1ccc(C(=O)NCCc2ccc(O[C@@H]3OC(C)(C)[C@H](OC)[C@@H](O)[C@H]3O)cc2-c2cccc(C(F)(F)F)c2)cc1`, the Activity with MCF7 [1] worked out at 12.1 µM; in assay [2] it was 14.02 µM.
For `CN1CCC(Oc2ccc(CCNC(=O)c3ccc(C(C)(C)C)cc3)c(-c3cccc(C(F)(F)F)c3)c2)CC1` the same measures were 1.48 µM and 1.16 µM.
For `CN1CCC(Oc2ccc(CCNC(=O)c3ccc(Cl)cc3)c(-c3cccc(C(F)(F)F)c3)c2)CC1`, the Activity was 2.11 µM in the assay on MCF7 [1] and 1.87 µM in assay [2].
For `COc1cccc(-c2cc(C(=O)NCCc3ccc(O[C@@H]4OC(C)(C)[C@H](OC)[C@@H](O)[C@H]4O)cc3-c3cccc(C(F)(F)F)c3)ccc2OC)c1` the same measures were 18.4 µM and 13.98 µM.
In the same order, the values of `CO[C@@H]1[C@@H](O)[C@@H](O)[C@H](Oc2ccc(CCNC(=O)c3ccc(Cl)cc3)c(-c3cccc(C(F)(F)F)c3)c2)OC1(C)C` are 11.69 µM and 14.48 µM.
Consider `CO[C@@H]1[C@@H](O)[C@@H](O)[C@H](Oc2ccc3cc(NC(C)=O)c(=O)oc3c2C)OC1(C)C`, for which, in assay [2], the EC50 was 10 nM.
As for `COc1cccc(-c2cc(C(=O)NCCc3ccc(OC4CCN(C)CC4)cc3-c3cccc(F)c3)ccc2OC)c1`, the Activity in the assay with MCF7 [1] came out at 3.19 µM; in assay [2], 2.82 µM.
